The sample as a whole holds a higher share of hits than the screen did.
IDH1 mut inh: IDH1 R132H (human) inhibition | O75874 | IDH1 R132H reductase, diaphorase/resazurin fluorescence, 60 min | inhibition, % at 10 µM | 0.18% of 70,000 active; in the data active = inhibition above about 34%; inconclusive = no clear call, values can overlap the other calls; inactive = below about 11%
T cruzi growth-1: inhibitors of T. cruzi proliferation; T. cruzi beta-gal in NIH3T3, GalScreen luminescence, 90 h; AID 624255; inhibition, % at 8.34 µM; 5.9% of 77,000 active;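 active = mean inhibition above about 93%, with at least 55% of replicates each passing it, limit read from the data, passing the limit was not always enough; inconclusive = only one of those two conditions holds; inactive = neither condition holds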
GASC1 inh: inhibitors of human demethylase GASC-1 KDM4C; Q9H3R0; 0.15% of 96,000 active; GST-KDM4C 2-372, H3K9me3 peptide, LANCE TR-FRET; inhibition, % at 12.5 µM; AID 720574;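 active = mean replicate inhibition above about 25%, with at least 55% of replicates also reaching it, limit read from the data, passing the limit was not always enough; inconclusive = only one of those two conditions met; inactive = neither condition met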
Target sequence (Q9H3R0 2-372 limits assumed): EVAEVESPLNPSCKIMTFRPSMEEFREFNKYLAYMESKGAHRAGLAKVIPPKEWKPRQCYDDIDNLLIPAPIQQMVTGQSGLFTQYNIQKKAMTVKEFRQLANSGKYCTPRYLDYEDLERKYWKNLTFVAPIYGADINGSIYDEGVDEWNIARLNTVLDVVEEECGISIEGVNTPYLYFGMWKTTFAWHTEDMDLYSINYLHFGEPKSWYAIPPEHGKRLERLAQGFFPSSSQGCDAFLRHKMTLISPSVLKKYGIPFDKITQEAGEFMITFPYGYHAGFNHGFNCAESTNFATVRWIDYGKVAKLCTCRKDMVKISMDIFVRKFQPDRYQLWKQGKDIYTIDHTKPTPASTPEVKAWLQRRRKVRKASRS
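material = GST-tagged GASC-1 (JMJD2C) catalytic fragment, aa 2-372 | amount = enzyme final amount 10 nM | medium = HEPES buffer, pH 7.5, plus ascorbate | also added = H3K9me3 peptide substrate, Fe(II), 2-oxoglutarate | dosing = single dose | times = 30 min demethylation and 1 h detection at room temperature | detection = LANCE TR-FRET | read-out basis = Fall in 671/618 emission ratio as inhibition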
T cruzi growth-2: inhibitors of T. cruzi proliferation. shares compounds with T cruzi growth-1. T. cruzi beta-gal in NIH3T3, GalScreen luminescence, 90 h. inhibition, % at 8.35 µM. 72% of 5,600 active. AID 651739;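 active = mean replicate inhibition above about 95% and at least 55% of replicates individually reaching it, limit read from the data; inconclusive = only one of the two criteria is met; inactive = neither criterion is met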
T cruzi growth-3: inhibitors of T. cruzi proliferation; 21% of 5,600 active; inhibition, % at 2.09 µM; T. cruzi beta-gal in NIH3T3, GalScreen luminescence, 90 h; shares compounds with T cruzi growth-1;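 active = mean inhibition above about 95%, with at least 55% of replicates also reaching it, limit read from the data; inconclusive = meets just one of the two conditions; inactive = meets neither condition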
NIH3T3 tox: kills mouse NIH/3T3 fibroblasts; shares compounds with T cruzi growth-1; AID 651742; cytotoxicity (signal decrease), % at 8.35 µM; NIH/3T3 viability, CellTiter-Glo ATP luminescence, 90 h; 14% of 5,600 active;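 active = mean signal decrease across replicates above about 35% based on untreated-well scatter, with enough replicates individually passing, limit read from the data; inconclusive = no rule stated though some were filed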
NIH3T3 tox 2: NIH/3T3 (mouse) viability loss; NIH/3T3 viability, CellTiter-Glo ATP luminescence, 90 h; shares compounds with T cruzi growth-1; inhibition, % at 24.9 µM; 56% of 5,600 active;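 active = mean loss of cell viability signal at or above a set limit, and enough replicates individually reaching it; inconclusive = meets only the mean limit or only the replicate share; inactive = meets neither condition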
A number is an active result; - = inactive; ? = inconclusive; . = no result shown.

SMILES	IDH1 mut inh	T cruzi growth-1	GASC1 inh	T cruzi growth-2	T cruzi growth-3	NIH3T3 tox	NIH3T3 tox 2
O=C(Cc1cccnc1)N1CCCCN2[C@H](CO)[C@H](c3ccc(C#CC4CCCC4)cc3)[C@H]2C1	.	100.4	-	100.5	-	-	106.1
O=C(Cc1ccccn1)N1CCCCN2[C@H](CO)[C@H](c3ccc(C#Cc4ccccc4)cc3)[C@@H]2C1	.	116	-	109	-	36	46
O=C(Cc1ccccn1)N1CCCCN2[C@H](CO)[C@H](c3ccc(-c4ccccc4F)cc3)[C@@H]2C1	.	97	-	109	-	-	-
COc1ccc(CC2(CCc3ccncc3)C(=O)NC(=O)N(c3cccc(C)c3)C2=O)c(OC)c1 (configuration not stated)	-	.	.	.	.	.	.
C=C1[C@@H](O)[C@]23C[C@@H]1[C@@H](O)C[C@H]2[C@@]12C4[C@@H]3C[C@@H]1[C@@](C)(CC[C@@H]2O)CN4CC	-	.	.	.	.	.	.
COc1ccc(-c2ccc([C@H]3[C@@H](CO)N4CCCCN(C(=O)Cc5ccncc5)C[C@H]34)cc2)cc1	.	-	-	.	.	.	.
CC(C)N(C(=O)SCC(Cl)=C(Cl)Cl)C(C)C	-	.	.	.	.	.	.
COc1ccccc1OCCCn1cc(C(=O)C(C)(C)C)c2ccccc21	-	.	.	.	.	.	.
CCCC#Cc1ccc([C@@H]2[C@H](CO)N3CCCCN(C(=O)Cc4ccccn4)C[C@@H]23)cc1	.	-	-	.	.	.	.
O=C(Cc1ccccc1)N1CCCCN2[C@H](C1)[C@@H](c1ccc(-c3ccccc3)cc1)[C@@H]2CO	.	-	-	.	.	.	.
O=C(O)c1[nH]c2ccc(Cl)cc2c1CC(=O)N1CCC2(CC1)OCCO2	-	.	.	.	.	.	.
COc1ccc(-c2ccc([C@@H]3[C@@H](CO)N4CCCCN(C(=O)Cc5ccccc5)C[C@H]34)cc2)cc1	.	?	-	97	-	-	105
CCN1CC2(COC(=O)c3ccccc3N3C(=O)CC(C)C3=O)CCC(OC)C34C5CC6C(OC)CC(O)(C5C6OC)C(O)(C(OC)C23)C14 (configuration not stated)	-	.	.	.	.	.	.
N#CC(C#N)=Cc1ccc(O)cc1	-	.	.	.	.	.	.
COc1cc(C(=O)O[C@H]2[C@@H]3C=CO[C@@H](O[C@@H]4O[C@H](CO)[C@@H](O)[C@H](O)[C@H]4O)[C@@H]3[C@@]3(CO)O[C@@H]23)ccc1O	-	.	.	.	.	.	.
N#Cc1cccc(-c2ccc([C@@H]3[C@@H](CO)N4CCCCN(C(=O)Cc5ccncc5)C[C@H]34)cc2)c1	.	107.7	-	-	-	-	37.4
O=C(Cc1ccccc1)N1CCCCN2[C@@H](CO)[C@H](c3ccc(-c4ccccc4)cc3)[C@@H]2C1	.	100	-	103	-	-	102
O=C(Cc1cccnc1)N1CCCCN2[C@H](CO)[C@@H](c3ccc(C#CC4CCCC4)cc3)[C@H]2C1	.	?	-	-	-	-	104.3
CO[C@H]1[C@H](O)[C@H](O[C@H]2CC[C@]3(C)C4CC[C@]5(C)C(C6=CC(=O)OC6)CC[C@]5(O)C4CC[C@@H]3C2)O[C@@H](C)[C@@H]1O (some centres not stated)	-	.	.	.	.	.	.
COc1ccc(OC)c(NC(=S)NCCc2cnc[nH]2)c1	-	.	.	.	.	.	.
CC(C)(C)ONC(=O)CN=[N+]=[N-]	-	.	.	.	.	.	.
O=C(Cc1cccnc1)N1CCCCN2[C@@H](CO)[C@@H](c3ccc(C#CC4(O)CCCC4)cc3)[C@@H]2C1	.	-	-	.	.	.	.
N#Cc1cccc(-c2ccc([C@H]3[C@@H](CO)N4CCCCN(C(=O)Cc5cccnc5)C[C@H]34)cc2)c1	.	-	-	.	.	.	.
O=C(Cc1ccncc1)N1CCCCN2[C@H](CO)[C@@H](c3ccc(C#CC4(O)CCCC4)cc3)[C@@H]2C1	.	105	-	-	-	-	-
N#Cc1ccc(-c2ccc([C@@H]3[C@@H](CO)N4CCCCN(C(=O)Cc5ccccc5)C[C@H]34)cc2)cc1	.	-	-	.	.	.	.
SMILES	IDH1 mut inh	T cruzi growth-1	GASC1 inh	T cruzi growth-2	T cruzi growth-3	NIH3T3 tox	NIH3T3 tox 2
N#Cc1cccc(-c2ccc([C@H]3[C@H](CO)N4CCCCN(C(=O)Cc5cccnc5)C[C@@H]34)cc2)c1	.	108.7	-	102.8	-	-	55.5
N#Cc1cccc(-c2ccc([C@@H]3[C@H](CO)N4CCCCN(C(=O)Cc5cccnc5)C[C@@H]34)cc2)c1	.	-	-	.	.	.	.
N#Cc1cccc(-c2ccc([C@H]3[C@H](CO)N4CCCCN(C(=O)Cc5ccccc5)C[C@@H]34)cc2)c1	.	101.6	-	-	-	-	41.7
OC[C@H]1O[C@@H](Oc2ccc(/C=C/c3cc(O)cc(O)c3)cc2O)[C@H](O)[C@@H](O)[C@@H]1O	-	.	.	.	.	.	.
N#CC(C#N)=Cc1cc(O)c(O)c(O)c1	33.3	.	.	.	.	.	.
CC(C)CC#Cc1ccc([C@@H]2[C@@H](CO)N3CCCCN(C(=O)Cc4ccccn4)C[C@H]23)cc1	.	-	-	.	.	.	.
CC(C)CC#Cc1ccc([C@@H]2[C@H](CO)N3CCCCN(C(=O)Cc4ccccn4)C[C@@H]23)cc1	.	97	-	108	-	-	104
